The values that follow come from PMC3618282 (International journal of pharmaceutics, 2012).

Square brackets hold non-standard residues; d marks the D form. Peptide text beside a SMILES is read from it. Sar = CNCC(=O)O

As usually defined, the Papp A→B is the apparent permeability from the apical to the basolateral side of a cell layer. A high value points to ready permeation. The term Papp B→A denotes how fast a substance crosses the layer from the basolateral side. Usually Km stands for the concentration of substrate that gives half-maximal velocity.

Data set [1] can be described thus: Transporter-mediated transepithelial Gly-Sar transport. The class given is in vitro ADME, canine. As to conditions: dog. Put shortly: (§1)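 Monolayers under passage 6 were grown on Transwell inserts (2 × 10^5 cells/cm2) and washed with DPBS pH 7.4. Apical 0.5 mL was at pH 4.0–7.4; basolateral 1.5 mL was held at pH 7.4. [3H]Gly-Sar was run AP→BL and BL→AP. Receiver samples were taken over 60 min and replaced with fresh DPBS. Transporter-mediated Papp is [3H]Gly-Sar minus [14C]mannitol passive transport; n = 4.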

In data set [2] the test system is apical peptide transporters. Description: Apical [3H]Gly-Sar uptake. Format: in vitro ADME, canine. Conditions: dog, MDCKII-MDR1 cells (apical uptake), pH 7.4. Put shortly:
(§2)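 Cells under passage 6 were seeded at 7 × 10^4 cells/cm2 in 12-well plates and washed with DPBS pH 7.4. Apical [3H]Gly-Sar (0.5 μCi/mL in DPBS) with unlabeled Gly-Sar (5–250 μM) was incubated 15 min at 37 °C and 4 °C. Stop was ice-cold 200 mM KCl/2 mM HEPES. Lysis in 0.3 N NaOH/0.1% Triton X-100, scintillation counting, normalised to protein. Specific uptake is 37 °C minus 4 °C. Michaelis–Menten fit gave Km and Vmax; efficiency is Vmax/Km; n = 3.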

The test system of data set [3] is apical peptide transporters in MDCKII-MDR1 cells. In words: Apical [3H]Gly-Sar uptake. Format: in vitro ADME, canine. Put shortly: as §2
Data set [4] can be described thus: Transporter-mediated transepithelial Gly-Sar transport. Conditions: dog, MDCKII-BCRP. Format: in vitro ADME, canine. Put shortly: as §1
For data set [5], the system named is apical peptide transporters in MDCKII-MRP2 cells. In words: Apical [3H]Gly-Sar uptake. Format: in vitro ADME, canine. Put shortly:
as §2

Data set [6] concerns apical peptide transporters. In words: Apical [3H]Gly-Sar uptake. Conditions: dog, MDCKII-MRP2 cells (apical uptake), pH 7.4. The class given is in vitro ADME, canine. Put shortly:
as §2

The test system of data set [7] is apical peptide transporters in MDCKII-wt cells. Description: Apical [3H]Gly-Sar uptake. Format: in vitro ADME, canine. Put shortly:
as §2

The test system of data set [8] is basolateral peptide transporters in MDCKII-wt cells. In words: Basolateral [3H]Gly-Sar uptake. Format: in vitro ADME, canine. Put shortly:
(§3)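 Cells under passage 6 were seeded at 2 × 10^5 cells/cm2 on Transwell inserts (0.4 μm pore) and dosed from the basolateral side. [3H]Gly-Sar was given with unlabeled Gly-Sar (0–250 μM) at 4 °C and 37 °C. Specific uptake is 37 °C minus 4 °C, normalised to protein and fitted to Michaelis–Menten for Km and Vmax; n = 3.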

Data set [9] concerns basolateral peptide transporters. In words: Basolateral [3H]Gly-Sar uptake. Conditions: dog, MDCKII-BCRP cells on Transwell inserts (basolateral uptake), pH 7.4. Format: in vitro ADME, canine. Put shortly:
as §3

The test system of data set [10] is basolateral peptide transporters in MDCKII-BCRP cells. In words: Basolateral [3H]Gly-Sar uptake. Format: in vitro ADME, canine. As to conditions: basolateral uptake, MDCKII-BCRP. Put shortly:
as §3

The subject of data set [11] is basolateral peptide transporters. In words: Basolateral [3H]Gly-Sar uptake. Conditions: dog, MDCKII-MRP2 cells on Transwell inserts (basolateral uptake), pH 7.4. The class given is in vitro ADME, canine. Put shortly:
as §3

Data set [12] has as its system basolateral peptide transporters in MDCKII-MRP2 cells. Description: Basolateral [3H]Gly-Sar uptake. The class given is in vitro ADME, canine. As to conditions: basolateral uptake, MDCKII-MRP2. Put shortly: as §3
In data set [13] the test system is basolateral peptide transporters. In words: Basolateral [3H]Gly-Sar uptake. Format: in vitro ADME, canine. As to conditions: dog, MDCKII-MDR1 cells on Transwell inserts (basolateral uptake), pH 7.4. Put shortly:
as §3

For data set [14], the system named is basolateral peptide transporters in MDCKII-MDR1 cells. Description: Basolateral [3H]Gly-Sar uptake. The class given is in vitro ADME, canine. As to conditions: basolateral uptake, MDCKII-MDR1. Put shortly: as §3
The test system of data set [15] is apical peptide transporters. In words: Apical [3H]Gly-Sar uptake. The class given is in vitro ADME, canine. As to conditions: dog, MDCKII-BCRP cells (apical uptake), pH 7.4. Put shortly: as §2
In data set [16] the test system is apical peptide transporters in MDCKII-BCRP cells. Description: Apical [3H]Gly-Sar uptake. The class given is in vitro ADME, canine. Put shortly: as §2
Data set [17] can be described thus: Transporter-mediated transepithelial Gly-Sar transport. The class given is in vitro ADME, canine. Conditions: dog; for Papp A→B at 60 min, 0.5 μCi/mL: MDCK-MDR1, AP–BL permeability; for Papp B→A at 60 min, 0.5 μCi/mL: MDCK-MDR1, BL–AP permeability. Put shortly: as §1
Test in data set [18]: as above
As to conditions: dog, MDCK, MDCKII-wt. The class given is in vitro ADME, canine. Put shortly: as §1

Data set [19] is described as follows: AP–BL [14C]Mannitol permeability. Format: in vitro ADME, canine. As to conditions: dog, MDCK-MDR1, pH 7.4.
A short description of data set [20]: AP–BL [14C]Mannitol permeability. Format: in vitro ADME, canine. As to conditions: dog, MDCK, pH 7.4.
Data set [21] concerns apical peptide transporters (PepT1 and PepT2) in MDCKII cell lines. In words: Inhibition of apical [3H]Gly-Sar uptake by peptide transporter inhibitors. Format: cell-based, canine. As to conditions: inhibitor 100 μM, pH 7.4, 37 °C, 15 min, all four MDCKII cell lines.
[22] abbreviates: AP–BL permeability, AP chamber pH 4.0, BL pH 7.4.
Where [23] appears, read: AP–BL permeability, AP chamber pH 5.0, BL pH 7.4.
Where [24] appears, read: AP–BL permeability, AP chamber pH 6.0, BL pH 7.4.
The mark [25] stands for this setting: BL–AP permeability, AP chamber pH 4.0, BL pH 7.4.
Setting [26] is: BL–AP permeability, AP chamber pH 5.0, BL pH 7.4.
Setting [27] is: BL–AP permeability, AP chamber pH 6.0, BL pH 7.4.
Where [28] appears, read: pH 7.4, AP–BL permeability, AP chamber pH 7.4, BL pH 7.4.
Where [29] appears, read: pH 7.4, BL–AP permeability, AP chamber pH 7.4, BL pH 7.4.
Setting [30] is: MDCKII-MDR1, AP chamber pH 4.0, BL pH 7.4.
The mark [31] stands for this setting: MDCKII-MDR1, AP chamber pH 5.0, BL pH 7.4.
Setting [32] is: MDCKII-MDR1, AP chamber pH 6.0, BL pH 7.4.

For the compound `CN(CC(=O)O)C(=O)CN` [Gly-Sar, Glycylsarcosine] (H-Gly-[Sar]-OH), the Papp A→B at 60 min, 0.5 μCi/mL in data set [1] (AP–BL permeability, MDCKII-MRP2, AP chamber pH 4.0, BL pH 7.4) was 8.6 ± 1.1 ×10⁻⁶ cm/s; in [1] (AP–BL permeability, MDCKII-MRP2, AP chamber pH 5.0, BL pH 7.4) it was 9.9 ± 0.8 ×10⁻⁶ cm/s; in [1] (AP–BL permeability, MDCKII-MRP2, AP chamber pH 6.0, BL pH 7.4), 10.6 ± 0.1 ×10⁻⁶ cm/s; in data set [1] (pH 7.4, AP–BL permeability, MDCKII-MRP2, AP chamber pH 7.4, BL pH 7.4) it was 17.7 ± 1.4 ×10⁻⁶ cm/s; in data set [4] (setting [22]) it was 7.1 ± 0.3 ×10⁻⁶ cm/s; in data set [4] (setting [23]), 7.6 ± 1.2 ×10⁻⁶ cm/s. Further, the Papp A→B at 60 min, 0.5 μCi/mL amounted to 10.7 ± 0.7 ×10⁻⁶ cm/s in data set [4] (setting [24]); 18.6 ± 1.9 ×10⁻⁶ cm/s in [4] (setting [28]); 6 ± 0.4 ×10⁻⁶ cm/s in [17] (setting [30]); 6.4 ± 0.5 ×10⁻⁶ cm/s in [17] (setting [31]); 8 ± 0.4 ×10⁻⁶ cm/s in [17] (setting [32]); 13.1 ± 1.4 ×10⁻⁶ cm/s in data set [18] (setting [22]). Further, the Papp A→B at 60 min, 0.5 μCi/mL in data set [18] (setting [23]) came out at 14.9 ± 2.8 ×10⁻⁶ cm/s; in [18] (setting [24]), 22.2 ± 1.9 ×10⁻⁶ cm/s; in [18] (setting [28]), 36.7 ± 0.2 ×10⁻⁶ cm/s. For the same compound, the Papp B→A at 60 min, 0.5 μCi/mL was 8.5 ± 0.6 ×10⁻⁶ cm/s in data set [1] (BL–AP permeability, MDCKII-MRP2, AP chamber pH 4.0, BL pH 7.4); 6.3 ± 0.4 ×10⁻⁶ cm/s in data set [1] (BL–AP permeability, MDCKII-MRP2, AP chamber pH 5.0, BL pH 7.4); 7.5 ± 0.5 ×10⁻⁶ cm/s in data set [1] (BL–AP permeability, MDCKII-MRP2, AP chamber pH 6.0, BL pH 7.4); 15.7 ± 0.6 ×10⁻⁶ cm/s in data set [1] (pH 7.4, BL–AP permeability, MDCKII-MRP2, AP chamber pH 7.4, BL pH 7.4); 10.9 ± 0.7 ×10⁻⁶ cm/s in data set [4] (setting [25]); 6.5 ± 0.7 ×10⁻⁶ cm/s in [4] (setting [26]). For the same compound, the apparent permeability from basolateral to apical (Papp B→A) at 60 min, 0.5 μCi/mL in data set [4] (setting [27]) is 7.2 ± 0.9 ×10⁻⁶ cm/s; in data set [4] (setting [29]), 15.6 ± 0.1 ×10⁻⁶ cm/s; in data set [17] (setting [30]), 10.1 ± 1.3 ×10⁻⁶ cm/s; in data set [17] (setting [31]), 7.6 ± 0.8 ×10⁻⁶ cm/s; in [17] (setting [32]) it was 8.2 ± 0.5 ×10⁻⁶ cm/s; in [18] (setting [25]) it was 9.4 ± 0.4 ×10⁻⁶ cm/s. Besides, the results for the Papp B→A at 60 min, 0.5 μCi/mL in data set [18] (setting [26]), in [18] (setting [27]) and in data set [18] (setting [29]) were 6.6 ± 0.6 ×10⁻⁶ cm/s, 6 ± 1 ×10⁻⁶ cm/s and 8 ± 0.9 ×10⁻⁶ cm/s, respectively. Besides, the Michaelis constant (Km) at 15 min in [2] was found to be 29.1 ± 3.29 µM; in [6], 84.8 ± 18.6 µM; in data set [9] it was 46.1 ± 2.26 µM; in data set [11] it was 64.6 ± 4.09 µM; in data set [13], 50.9 ± 7.86 µM; in [15], 60.7 ± 8.56 µM. The “transport efficiency relative to that in wild-type cells” value was “around 25%” in data set [3] (apical peptide transporters, MDCKII-MDR1 vs wild-type); about 30% in data set [5] (apical peptide transporters, MDCKII-MRP2 vs wild-type); about 41% in data set [16] (apical peptide transporters, MDCKII-BCRP vs wild-type). For the same compound, the Vmax in data set [3] (apical uptake, MDCKII-MDR1, low passage) is given as 1.30 ± 0.36 fmol/mg protein/min; in data set [5] (apical uptake, MDCKII-MRP2, low passage), 4.62 ± 0.76 fmol/mg protein/min; in [7] (apical uptake, MDCKII-wt), 10.76 ± 1.68 fmol/mg protein/min; in [8], 4.45 ± 0.04 fmol/mg protein/min; in [10] it was 13.07 ± 2.61 fmol/mg protein/min; in [12], 8.03 ± 1.78 fmol/mg protein/min. The Vmax in data set [14] is given as 8.52 ± 0.81 fmol/mg protein/min; in data set [16] (apical uptake, MDCKII-BCRP, low passage), 4.50 ± 0.83 fmol/mg protein/min. Also, the “Vmax relative to that in wild-type cells” value in data set [3] (apical uptake, hMDR1-transfected vs wild-type) is listed as “about 12%”; in data set [5] (apical uptake, hMRP2-transfected vs wild-type), about 43%; in data set [16] (apical uptake, hBCRP-transfected vs wild-type) it was about 42%. Moreover, the Km was 59.7 ± 1.1 µM in data set [7] (apical uptake, MDCKII-wt) and 13.7 ± 2.22 µM in data set [8]. For the same compound, the “extracellular pH of maximal apical uptake” value in data set [7] (pH 4.0–7.4 tested, all MDCKII cell lines) stood at 6.0. In [7] (total apical uptake at 37 °C, pH 7.4), the “uptake in MDCKII-wt cells in comparison with transfected cells” value is 3–5 fold.
As to `OC[C@@H](O)[C@@H](O)[C@H](O)[C@H](O)CO` [[^14C]Mannitol, Mannitol], the results for the apical-to-basolateral permeability (Papp A→B) at 60 min, 0.125 µCi/mL in data set [19] and in data set [20] were 18.4 ± 0.9 ×10⁻⁶ cm/s and 42.1 ± 0.5 ×10⁻⁶ cm/s, respectively.
As to `CCC(=O)O[C@@H](O[P@](=O)(CCCCc1ccccc1)CC(=O)N1C[C@H](C2CCCCC2)C[C@H]1C(=O)O)C(C)C` [fosinopril, Fosinopril], the “effect on apical [3H]Gly-Sar uptake compared to control” value in [21] was “significantly reduced apical Gly-Sar uptake”.
